The MIC50 is the lowest concentration that inhibits either 50% of growth or 50% of the strains tested, depending on the study.

In brackets after ≈: the same amount, converted by molar mass. Where only a bound is given, the exact number is not on record here.

The first experiment has as its system Mycobacterium tuberculosis variant bovis. The experiment can be described thus: Antimycobacterial activity against Mycobacterium bovis BCG Pasteur ATCC35734 assessed as inhibition of bacterial growth incubated for 5 days by broth microdilution method. The format is functional. Particulars: BCG Pasteur ATCC35734, 120 h, time 5 day. The essentials:
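M. bovis BCG Pasteur grown to mid-log (OD600 0.4–0.6), seeded at OD600 0.05 into 2-fold serial compound dilutions in complete Middlebrook 7H9, neutral pH. Incubation 5 days, 37 °C, shaking 90 rpm, humidified. […] At least two experiments, means reported.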
In general terms: Broth dilution looks for growth in wells or tubes with falling amounts of substance.
As for `Nc1nccnc1C(=O)O`, the MIC50 came to 800 µM (≈ 111 µg/mL).

As for `CCCC(=O)Nc1cnc(C(=O)O)c(N)n1`, the MIC50 was more than 4000 µM.

As to `O=C(O)c1cnc(O)cn1`, the MIC50 is more than 3000 µM.

Regarding `Cc1ccccc1-c1nccnc1C(=O)O`, the MIC50 is more than 5000 µM.

`O=C(O)c1nccnc1Br`: the MIC50 was more than 4000 µM.

Turning to `Cc1nccnc1C(=O)O`, the MIC50 was 3500 µM (≈ 483 µg/mL).

Regarding `CC(C)CNc1cncc(C(=O)[O-])n1.[Na+]`, the MIC50 was more than 2500 µM.

For the compound `CC(=O)NS(=O)(=O)c1cnccn1`, the MIC50 is more than 4000 µM.

With `CC(C)(C)Nc1nccnc1C(=O)O`, the MIC50 was 400 µM (≈ 78.1 µg/mL).

In the case of `O=C(O)c1cncnc1`, the MIC50 was more than 5000 µM.

Regarding `CCCCN(C)c1cnc(C(=O)O)c(N)n1`, the MIC50 was determined as 200 µM (≈ 44.9 µg/mL).

As to `O=C(O)c1nccnc1-c1ccccc1`, the MIC50 worked out at 1500 µM (≈ 300 µg/mL).

`COc1nccnc1C(=O)O`: the MIC50 worked out at 2700 µM (≈ 416 µg/mL).

Regarding `O=C(O)c1cnc2ccccc2n1`, the MIC50 amounted to 700 µM (≈ 122 µg/mL).

Take `O=C(O)c1ccccc1` [BENZOIC ACID]: the MIC50 came out at 2200 µM (≈ 269 µg/mL).

Regarding `O=C(O)c1cncc(NC2CCC2)n1`, the MIC50 was more than 2500 µM.

In the case of `CCC(=O)Nc1cncc(C(=O)O)n1`, the MIC50 was found to be 200 µM (≈ 39 µg/mL).

As for `CC(C)CN(C)c1cnc(C(=O)O)c(N)n1`, the MIC50 is 700 µM (≈ 157 µg/mL).

As for `COc1cncc(C(=O)O)n1`, the MIC50 turned out to be 2000 µM (≈ 308 µg/mL).

Regarding `O=C(O)c1nccnc1Nc1ccccc1`, the MIC50 was 400 µM (≈ 86.1 µg/mL).

Turning to `O=C(O)c1nccnc1N1CCCCC1`, the MIC50 is more than 2500 µM.

On to `Cc1cnc(C(=O)O)cn1`, for which the MIC50 stood at 3200 µM (≈ 442 µg/mL).

Regarding `O=C(O)c1nccnc1NC1CCCC1`, the MIC50 came out at 400 µM (≈ 82.9 µg/mL).

Consider `O=C(O)c1cnc(Cl)cn1`, for which the MIC50 worked out at 1700 µM (≈ 270 µg/mL).

Turning to `CC(C)C(=O)Nc1cnc(C(=O)O)c(N)n1`, the MIC50 is more than 4000 µM.

With `NC(=S)c1cnccn1`, the MIC50 is 2700 µM (≈ 376 µg/mL).

Consider `CC(C)CNc1cnc(C(=O)[O-])cn1.[Na+]`, for which the MIC50 is 400 µM.

Turning to `CCNc1nccnc1C(=O)[O-].[Na+]`, the MIC50 came out at 400 µM.

Turning to `CC(C)Nc1cnc(C(=O)O)c(N)n1`, the MIC50 was 1200 µM (≈ 235 µg/mL).

As to `CCCCNc1nccnc1C(=O)O`, the MIC50 was 600 µM (≈ 117 µg/mL).

As for `CCN(CC)c1nccnc1C(=O)O`, the MIC50 was determined as 3600 µM (≈ 703 µg/mL).

For `CCNc1cnc(C(=O)[O-])cn1.[Na+]`, the MIC50 was found to be 1800 µM.

Turning to `O=C(O)c1nccnc1O`, the MIC50 was more than 4000 µM.

For `O=C(O)c1nccnc1N1CCSCC1`, the MIC50 is more than 5000 µM.

With `CNc1nccnc1C(=O)O`, the MIC50 is 700 µM (≈ 107 µg/mL).

Turning to `O=C(O)c1cncc(Cl)n1`, the MIC50 was found to be 1000 µM (≈ 159 µg/mL).

Regarding `O=C(O)c1nccnc1Cl`, the MIC50 was determined as 1800 µM (≈ 285 µg/mL).

In the case of `O=C(O)c1cnc(-c2ccccc2)cn1`, the MIC50 was more than 4000 µM.

Take `O=C(O)c1ccnnc1`: the MIC50 was more than 4000 µM.

Take `O=C(O)c1nccnc1NC1CCC1`: the MIC50 stood at 400 µM (≈ 77.3 µg/mL).

Turning to `O=C(O)c1ccccn1` [2-PICOLINIC ACID], the MIC50 came to 700 µM (≈ 86.2 µg/mL).

`COc1cnc(C(=O)O)cn1`: the MIC50 turned out to be 3500 µM (≈ 539 µg/mL).

For `O=C(O)c1ccncc1` [ISONICOTINIC ACID], the MIC50 is 2700 µM (≈ 332 µg/mL).

With `Nc1cnc(C(=O)O)cn1`, the MIC50 was determined as 800 µM (≈ 111 µg/mL).

Turning to `O=C(O)c1nccnc1N1CCC2(CC1)CC2`, the MIC50 is more than 2500 µM.

As to `O=C(O)c1cnc(Br)cn1`, the MIC50 was 2500 µM (≈ 507 µg/mL).

In the case of `O=C(O)c1cncc(Br)n1`, the MIC50 was found to be 3000 µM (≈ 609 µg/mL).

In the case of `NS(=O)(=O)c1cnccn1`, the MIC50 is more than 4000 µM.

On to `O=C(O)c1cnc(NC2CCC2)cn1`, for which the MIC50 is more than 2500 µM.

Consider `Nc1cncc(C(=O)O)n1`, for which the MIC50 is 2600 µM (≈ 362 µg/mL).

Turning to `O=C(O)c1ncccn1`, the MIC50 was more than 4000 µM.

On to `CC(C)CN(C)c1nccnc1C(=O)O`, for which the MIC50 was determined as 3500 µM (≈ 732 µg/mL).

For `Cc1cccc(-c2nccnc2C(=O)O)c1`, the MIC50 was 800 µM (≈ 171 µg/mL).

Turning to `O=C(O)c1cccnc1` [NIACIN], the MIC50 stood at 900 µM (≈ 111 µg/mL).

For `Cc1ccc(-c2nccnc2C(=O)O)cc1`, the MIC50 was found to be 1000 µM (≈ 214 µg/mL).

On to `O=C(O)c1nccnc1N1CCOCC1`, for which the MIC50 is more than 5000 µM.

For `O=C(O)c1cnccn1` [PYRAZINOIC ACID], the MIC50 was found to be 1000 µM (≈ 124 µg/mL).

In the case of `CCC(=O)Nc1cnc(C(=O)O)cn1`, the MIC50 was determined as 3500 µM (≈ 683 µg/mL).

As to `CN(Cc1ccccc1)c1nccnc1C(=O)O`, the MIC50 came to 700 µM (≈ 170 µg/mL).

`CCNc1cncc(C(=O)[O-])n1.[Na+]`: the MIC50 was more than 2500 µM.

For `O=C(O)c1ccncn1`, the MIC50 came to 2000 µM (≈ 248 µg/mL).

`CC(=O)c1cnccn1`: the MIC50 is more than 5000 µM.

For `CCCNc1nccnc1C(=O)O`, the MIC50 turned out to be 200 µM (≈ 36.2 µg/mL).

Regarding `CC(=O)Nc1cnc(C(=O)O)c(N)n1`, the MIC50 was more than 4000 µM.

Take `CC(C)CNc1nccnc1C(=O)[O-].[Na+]`: the MIC50 was found to be 200 µM.

Turning to `O=C(O)c1cccnn1`, the MIC50 is more than 5000 µM.

`O=C(O)c1cncc(-c2ccccc2)n1`: the MIC50 is 1700 µM (≈ 340 µg/mL).

In the case of `CCCNc1cnc(C(=O)O)cn1`, the MIC50 worked out at 1400 µM (≈ 254 µg/mL).

With `Cc1cncc(C(=O)O)n1`, the MIC50 is 2400 µM (≈ 332 µg/mL).

On to `O=C(O)c1cncc(O)n1`, for which the MIC50 is more than 2400 µM.

On to `CCC(=O)Nc1nccnc1C(=O)O`, for which the MIC50 worked out at 1500 µM (≈ 293 µg/mL).

As to `O=C(O)c1nccnc1NCc1ccccc1`, the MIC50 was determined as 200 µM (≈ 45.8 µg/mL).

Turning to `CCCCN(C)c1nccnc1C(=O)O`, the MIC50 was found to be 2300 µM (≈ 481 µg/mL).

Take `O=C(O)c1nccnc1N1CCCC1`: the MIC50 is 4700 µM (≈ 908 µg/mL).

As for `c1cnc(-c2nnn[nH]2)cn1`, the MIC50 was more than 4000 µM.

For `CC(C)Nc1nccnc1C(=O)O`, the MIC50 was 20 µM (≈ 3.62 µg/mL).

For another experiment the test system is unchanged. The experiment can be described thus: Potency index, ratio of pyrazinoic-acid MIC50 to test compound MIC50 for antimycobacterial activity against Mycobacterium bovis BCG Pasteur ATCC35734 assessed as inhibition of bacterial growth incubated for 5 days by broth microdilution method. The settings on record: time 5 day. It counts as functional.
Turning to `CC(C)CNc1cncc(C(=O)[O-])n1.[Na+]`, the Ratio was determined as 2.5.

Regarding `CCC(=O)Nc1cncc(C(=O)O)n1`, the Ratio is reported as 5.

`CC(C)CNc1cnc(C(=O)[O-])cn1.[Na+]`: the Ratio came to 2.5.

On to `CCNc1nccnc1C(=O)[O-].[Na+]`, for which the Ratio turned out to be 2.5.

As for `CCNc1cnc(C(=O)[O-])cn1.[Na+]`, the Ratio turned out to be 2.5.

Turning to `CCNc1cncc(C(=O)[O-])n1.[Na+]`, the Ratio amounted to 2.5.

As to `CC(C)CNc1nccnc1C(=O)[O-].[Na+]`, the Ratio is listed as 2.5.

The record behind these values is ChEMBL document CHEMBL5096213 (Bioorg Med Chem, 2022).
